Source: ChEMBL document CHEMBL1121809, “Cyclic guanidines. 14. Imidazo[1,2-a]thienopyrimidin-2-one derivatives as blood platelet aggregation inhibitors” (J Med Chem, 1981)
Several values for one entry are separate records, joined by “and”; a condition that tells them apart may be missing. Identical values can stand only once.

Columns and labels:
Rattus norvegicus [1] = assay: Effect on heart rate in rat after an oral dose at 50 mg/kg (3h after dose); assay type: functional
How it was run: (§1)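 Male Wistar-Imamichi rats, 250 g, were given the compound orally at (50 mg/7.5 mL)/kg as a suspension in 0.5% CMC or 0.5% Tween 80. Systolic pressure and heart rate were taken by tail-cuff after prewarming at 55–60 °C for 3 min, before dosing and at set times after. Five rats per group, mean ± SD. Pressure is reported as decrease and heart rate as percent change.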

Rattus norvegicus [2] = assay: Inhibition of ADP-induced blood platelet aggregation in rat given vehicle at an oral dose of 50 mg/kg (delta A/min *10e 3); assay type: functional
Rattus norvegicus [3] = assay: Inhibition of collagen-induced blood platelet aggregation in rat was measured given compound at an oral dose of 50 mg/kg (delta A/min *10e 3); assay type: functional
How it was run: (§2)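 Overnight-fasted rats were dosed orally at (50 mg/10 mL)/kg in 0.5% Tween 80; controls got vehicle at 10 mL/kg. PRP was made from carotid citrated blood 2 h later under pentobarbital. Collagen suspension (absorbance 0.270 at 420 nm) drove aggregation at 30 °C, 1100 rpm. Read-out was the initial maximal rate of absorbance fall (ΔA/min). Inhibition percent is versus controls; 5–7 rats, mean ± SD.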

Rattus norvegicus [4] = assay: Effect on heart rate in rat after an oral dose at 50 mg/kg (1h after dose); assay type: functional; how it was run: as §1
Rattus norvegicus [5] = assay: Inhibition of ADP-induced blood platelet aggregation in rat given compound at an oral dose of 50 mg/kg (delta A/min *10e 3); assay type: functional
Rattus norvegicus [6] = assay: Effect on systolic blood pressure in rat after an oral dose at 50 mg/kg; assay type: functional, Artery; how it was run: as §1
Rattus norvegicus [7] = assay: (§3) Ex vivo inhibition of collagen-induced blood platelet aggregation in rat was measured 2 hr after oral administration of 50 mg/kg; assay type: functional; how it was run: as §2
Rattus norvegicus [8] = assay: Effect of compound on heart rate in rat after an oral dose at 50 mg/kg; assay type: functional; how it was run: as §1
[9] = Inhibition of collagen-induced blood platelet aggregation in human; assay type: functional
How it was run: (§4)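 In vitro aggregation used human platelets. EC50 was estimated from inhibition at three to six compound concentrations and is the mean of two to three experiments.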

Rattus norvegicus [10] = assay: Effect of compound on systolic blood pressure in rat after an oral dose at 50 mg/kg (1h after dose); assay type: functional, Artery; how it was run: as §1
Rattus norvegicus [11] = assay: Effect on systolic blood pressure in rat after an oral dose at 50 mg/kg (3h after dose); assay type: functional, Artery; how it was run: as §1
Rattus norvegicus [12] = assay: Effect of compound on systolic blood pressure in rat after an oral dose at 50 mg/kg (24h after dose); assay type: functional, Artery; how it was run: as §1
Rattus norvegicus [13] = species: Rattus norvegicus; assay: Inhibition of thrombin-induced blood platelet aggregation in rat; assay type: functional
How it was run: (§5)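 Rat PRP was prepared from citrated carotid blood of male Wistar-Imamichi rats (250 g) under pentobarbital anesthesia, spun at 230g for 7 min, and adjusted with PPP to about 5 × 10⁵ platelets/μL. Aggregation was read turbidimetrically at 30 °C with 1100 rpm stirring. Compound in saline or MeOH was added before the agonist. EC50 was estimated from inhibition at three to six concentrations, as the mean of two to three experiments.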

Rattus norvegicus [14] = assay: Inhibition of collagen-induced blood platelet aggregation in rat was measured given vehicle at an oral dose of 50 mg/kg (delta A/min *10e 3); assay type: functional; how it was run: as §2
Rattus norvegicus [15] = species: Rattus norvegicus; assay: In vitro inhibition of collagen-induced blood platelet aggregation; assay type: functional
How it was run: (§6)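 Rat PRP (about 5 × 10⁵ platelets/μL) was preincubated with compound added in saline or MeOH. Aggregation was started with bovine tendon collagen suspension in Tris buffer (absorbance 0.270 at 420 nm; lag 2–3 min). Read at 30 °C, 1100 rpm, as initial maximal rate ΔA/min. EC50 is the concentration giving 50% inhibition.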

Rattus norvegicus [16] = assay: Effect of compound on heart rate in rat after an oral dose at 50 mg/kg (24h after dose); assay type: functional; how it was run: as §1
Rattus norvegicus [17] = species: Rattus norvegicus; assay: In vitro inhibition of ADP-induced blood platelet aggregation; assay type: functional
How it was run: (§7)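 Rat carotid citrated blood was spun at 230g for 7 min to give PRP, adjusted with PPP to about 5 × 10⁵ platelets/μL. Compound in saline or MeOH was added before 10 μM ADP in Tris-HCl/NaCl pH 7.4 with CaCl₂. Aggregation was read at 30 °C, 1100 rpm, as maximal ΔA. EC50 is the concentration giving 50% inhibition.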

Rattus norvegicus [18] = assay: Effect on heart rate in rat after an oral dose at 50 mg/kg (4h after dose); assay type: functional; how it was run: as §1
Rattus norvegicus [19] = species: Rattus norvegicus; assay: Inhibition of ADP-induced blood platelet aggregation in rat; assay type: functional; how it was run: as §7
[20] = Inhibition ofADP-induced blood platelet aggregation in human; assay type: functional
How it was run: (§8)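 In vitro platelet aggregation test. EC50 was estimated from the inhibition rate at three to six compound concentrations and given as the mean of two to three experiments.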

Rattus norvegicus [21] = assay: Effect on systolic blood pressure in rat after an oral dose at 50 mg/kg (6h after dose); assay type: functional, Artery; how it was run: as §1
Rattus norvegicus [22] = species: Rattus norvegicus; assay: Inhibition of arachidonic acid-induced blood platelet aggregation in rat; assay type: functional
How it was run: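 Rat PRP was stimulated with arachidonic acid at 30 °C under stirring, with compound added before the agonist. EC50 was estimated from inhibition at three to six concentrations and is the mean of two to three experiments.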

Rattus norvegicus [23] = assay: Effect of compound on heart rate in rat after an oral dose at 50 mg/kg (5h after dose); assay type: functional; how it was run: as §1
Rattus norvegicus [24] = species: Rattus norvegicus; assay: Inhibition of collagen-induced blood platelet aggregation in rat; assay type: functional; how it was run: as §6
Rattus norvegicus [25] = assay: Effect on systolic blood pressure in rat after an oral dose at 50 mg/kg (5h after dose); assay type: functional, Artery; how it was run: as §1
Rattus norvegicus [26] = assay: Effect on heart rate in rat after an oral dose at 50 mg/kg; assay type: functional; how it was run: as §1
Oryctolagus cuniculus = species: Oryctolagus cuniculus; assay: Inhibition of serotonin/epinephrine-induced blood platelet aggregation in rabbit; assay type: functional; how it was run: as §8
Rattus norvegicus [27] = assay: Effect on systolic blood pressure in rat after an oral dose at 50 mg/kg (4h after dose); assay type: functional, Artery; how it was run: as §1
[28] = Inhibition of ADP-induced blood platelet aggregation in human; assay type: functional; how it was run: as §4
Rattus norvegicus [29] = assay: Ex vivo inhibition of collagen-induced blood platelet aggregation in rat was measured 2 hr after administration of vehical alone; assay type: functional; how it was run: as §2
Rattus norvegicus [30] = assay: Effect on systolic blood pressure in rat after an oral dose at 50 mg/kg (1h after dose); assay type: functional, Artery; how it was run: as §1
Rattus norvegicus [31] = assay: as §3; assay type: functional; how it was run: as §2
Rattus norvegicus [32] = assay: Effect of compound on heart rate in rat after an oral dose at 50 mg/kg (24h after dose); Not mention; assay type: functional, organism-based; set-up: dose 50 mg/kg; how it was run: as §1
Rattus norvegicus [33] = species: Rattus norvegicus; assay: Inhibition of thrombin-induced blood platelet aggregation in rat; Not mention; assay type: functional; how it was run: as §5
Rattus norvegicus [34] = assay: Effect of compound on heart rate in rat after an oral dose at 50 mg/kg (6h after dose); assay type: functional; how it was run: as §1
Rattus norvegicus [35] = assay: Ex vivo inhibition of ADP-induced blood platelet aggregation in rat was measured 2 hr after administration of vehical alone (delta A/min *10e 3); assay type: functional
Rattus norvegicus [36] = assay: Effect of compound on heart rate in rat after an oral dose at 50 mg/kg (2h after dose); assay type: functional; how it was run: as §1
Rattus norvegicus [37] = assay: Effect of compound on heart rate in rat after an oral dose at 50 mg/kg/5h after dose); assay type: functional; how it was run: as §1

| EC50 [9] | EC50 (Rattus norvegicus [13]) [µM] | EC50 (Rattus norvegicus [15]) [µM] | EC50 (Rattus norvegicus [17]) [µM] | EC50 (Rattus norvegicus [19]) [µM] | EC50 [20] | Compound | Change in heart rate (Rattus norvegicus [1]) [%] | Change in heart rate (Rattus norvegicus [4]) [%] | Initial blood pressure (Rattus norvegicus [6]) [mmHg] | Delta A/min (Rattus norvegicus [7]) | Decrease in blood pressure (Rattus norvegicus [11]) | Decrease in blood pressure (Rattus norvegicus [12]) | Change in heart rate (Rattus norvegicus [18]) [%] | Decrease in blood pressure (Rattus norvegicus [21]) | Change in heart rate (Rattus norvegicus [23]) [%] | Decrease in blood pressure (Rattus norvegicus [25]) | Initial heart rate (Rattus norvegicus [26]) [bts min-1] | Decrease in blood pressure (Rattus norvegicus [27]) | Delta A/min (Rattus norvegicus [29]) | Decrease in blood pressure (Rattus norvegicus [30]) | also measured |
| --- | --- | --- | --- | --- | --- | --- | --- | --- | --- | --- | --- | --- | --- | --- | --- | --- | --- | --- | --- | --- | --- |
| 1.2 µM and 0.4 µM | 3 | 0.07 | 2 | 2 | 2.2 µM | Cl.O=C1CN2Cc3c(sc4c3CCCC4)N=C2N1 | 8 | 4 | 122 | 0 | 8 | 4 | 12 | 6 | 9 | 9 | 467 | 8 | – | – | Delta A/min (Rattus norvegicus [2]): 115; Delta A/min (Rattus norvegicus [3]): 0; Delta A/min (Rattus norvegicus [5]): 141; Change in heart rate (Rattus norvegicus [8]): 9%; Decrease in blood pressure (Rattus norvegicus [10]): 4; Delta A/min (Rattus norvegicus [14]): 156; Change in heart rate (Rattus norvegicus [16]): -1%; EC50 (Rattus norvegicus [22]): 0.5 µM; EC50 (Rattus norvegicus [24]): 0.07 µM; EC50 (Oryctolagus cuniculus): 3 µM; EC50 [28]: 2.2 µM |
| – | – | 0.6 | 48 | 48 | – | CC1C(=O)NC2=Nc3sc4c(c3CN21)CCCC4.Cl (stereo not given) | 2 | 5 | 128 | – | 14 | – | 4 | – | 4 | 4 | 440 | 11 | 0.18 | 24 | Delta A/min (Rattus norvegicus [31]): 0.002 ΔA/min; Change in heart rate (Rattus norvegicus [32]): Not mention; EC50 (Rattus norvegicus [33]): Not mention |
| – | – | 0.02 | 0.8 | – | – | O=C1CN2Cc3c(ccc(Cl)c3Cl)N=C2N1 [ANAGRELIDE] | 31 | 28 | 130 | – | 16 | 13 | 37 | 14 | 31 | 14 | 377 | 14 | 0.188 | 11 | Delta A/min (Rattus norvegicus [31]): 0.126 ΔA/min; Change in heart rate (Rattus norvegicus [34]): 33%; Delta A/min (Rattus norvegicus [35]): 150 |
| 0.7 µM | 3 | 0.8 | 5 | – | 1.7 µM and 10 µM | Cc1cccc2c1CN1CC(=O)NC1=N2 | 17 | 18 | – | 0.11 ΔA/min | 26 | 12 | – | 35 | – | 34 | 464 | – | 0.244 | 23 | Change in heart rate (Rattus norvegicus [36]): 20%; Change in heart rate (Rattus norvegicus [34]): 19%; Change in heart rate (Rattus norvegicus [16]; 50 mg/kg): 19% and -1%; EC50 (Rattus norvegicus [22]): 0.5 µM; Change in heart rate (Rattus norvegicus [37]): 18%; EC50 (Oryctolagus cuniculus): 3 µM |
